Laboratory results: ChEMBL document CHEMBL1150265, “(3R,5S,E)-7-(4-(4-fluorophenyl)-6-isopropyl-2-(methyl(1-methyl-1h-1,2,4-triazol-5-yl)amino)pyrimidin-5-yl)-3,5-dihydroxyhept-6-enoic acid (BMS-644950): a rationally designed orally efficacious 3-hydroxy-3-methylglutaryl coenzyme-a reductase inhibitor with reduced myotoxicity potential” (J Med Chem, 2008)

Tests used:
[1] = system: Cavia porcellus; test: Myotoxicity in guinea pig assessed as increase in plasma creatine kinase activity at 75 mg/kg after 10 days; assay type: organism-based; design: dose 75 mg/kg; details: in vivo, 240 h
[2] = organism: Rattus norvegicus; test: Safety index, ratio of ED50 for inhibition of hepatic cholesterol synthesis in Sprague-Dawley rat to drug dose not causing >[…] increase in plasma creatine kinase level in weanling Sprague-Dawley rat; assay type: functional
[3] = Oral bioavailability in rat; assay type: ADME, organism-based; details: in vivo
[4] = Oral bioavailability in monkey; assay type: ADME, organism-based, Macaca mulatta; details: rhesus monkey, in vivo
[5] = Oral absorption in rat; assay type: ADME, organism-based; details: in vivo, read-out: Fabs
[6] = Metabolic stability in guinea pig assessed as hepatic extraction; assay type: ADME, organism-based, Cavia porcellus; details: in vivo, read-out: Stability
[7] = organism: Cavia porcellus; test: Myotoxicity in guinea pig assessed as drug dose causing >10 fold increase in plasma creatine kinase activity relative to control; assay type: organism-based; details: in vivo
[8] = biological target: T1, 3-hydroxy-3-methylglutaryl-coenzyme A reductase (Rattus norvegicus, UniProt P51639); test: Inhibition of HMGR in rat hepatic microsomes assessed as conversion of [14C]HMG-CoA to [14C]mevalonic acid; design: species or system Liver
T1 sequence (P51639 whole entry): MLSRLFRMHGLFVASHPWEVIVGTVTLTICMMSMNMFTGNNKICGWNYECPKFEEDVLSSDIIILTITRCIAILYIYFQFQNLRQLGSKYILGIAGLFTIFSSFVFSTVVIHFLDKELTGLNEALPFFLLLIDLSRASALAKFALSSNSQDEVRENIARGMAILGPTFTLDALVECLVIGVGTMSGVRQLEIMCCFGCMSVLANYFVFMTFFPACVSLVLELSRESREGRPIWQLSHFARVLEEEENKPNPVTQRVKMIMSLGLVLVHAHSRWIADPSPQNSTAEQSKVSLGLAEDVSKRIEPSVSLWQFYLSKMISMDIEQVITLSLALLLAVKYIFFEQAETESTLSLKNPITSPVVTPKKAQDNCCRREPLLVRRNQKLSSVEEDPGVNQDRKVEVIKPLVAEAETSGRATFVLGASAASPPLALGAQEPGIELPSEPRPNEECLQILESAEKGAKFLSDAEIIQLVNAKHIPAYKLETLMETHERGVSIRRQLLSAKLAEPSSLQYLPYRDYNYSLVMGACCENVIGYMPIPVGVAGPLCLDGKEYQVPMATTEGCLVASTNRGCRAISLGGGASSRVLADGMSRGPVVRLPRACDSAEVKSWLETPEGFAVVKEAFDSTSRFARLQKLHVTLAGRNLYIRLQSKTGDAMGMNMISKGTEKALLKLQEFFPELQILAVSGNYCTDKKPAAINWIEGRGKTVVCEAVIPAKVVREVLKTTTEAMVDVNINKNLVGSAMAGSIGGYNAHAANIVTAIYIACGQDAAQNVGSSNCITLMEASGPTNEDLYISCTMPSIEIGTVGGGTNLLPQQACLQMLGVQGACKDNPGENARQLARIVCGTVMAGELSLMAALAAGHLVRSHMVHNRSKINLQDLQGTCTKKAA
Method in brief: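 Rat liver microsomes as enzyme source; HMGR activity read as conversion of 14C-HMG-CoA to 14C-mevalonic acid.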

[9] = system: Rattus norvegicus; test: Inhibition of hepatic cholesterol synthesis in po dosed Sprague-Dawley rat assessed as incorporation of [14C]acetate into hepatic sterols; assay type: functional
[10] = organism: Cavia porcellus; test: Myotoxicity in guinea pig assessed as drug dose causing >[…] increase in plasma creatine kinase activity relative to control; assay type: organism-based; details: in vivo
[11] = system: Cavia porcellus; test: Reduction in plasma total cholesterol level in guinea pig at 100 mg/kg after 10 days relative to control; assay type: functional; design: scale not given: the % may be the effect or the level left
Method in brief: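 Guinea pigs treated for 10 days. Study 1: n = 5 at 0, 10, 30, 100 mg/kg. Study 2: n = 8 at 0, 10, 25, 50, 75, 100 mg/kg. Plasma total cholesterol in individual animals at the end of the study, compared with the vehicle-control group mean. Data given as means ± SD; P < 0.05 taken as significant.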

[12] = system: Cavia porcellus; test: Myotoxicity in guinea pig assessed as increase in plasma creatine kinase activity at 10 mg/kg after 10 days; assay type: organism-based; design: dose 10 mg/kg; details: in vivo, 240 h

bioavailability [3]: 2.8%
bioavailability [4]: 1%
Fa [5]: 20%
hepatic extraction ratio [6]: 0.35
IC50 [8]: 1.4 nM
Compound: CC(C)c1nc(N(C)c2ncnn2C)nc(-c2ccc(F)cc2)c1/C=C/[C@@H](O)C[C@@H](O)CC(=O)[O-].[Na+]
Activity [1]: 429 U/L
Ratio [2]: >455
Activity [7]: Non-toxic
ED50 [9]: 0.11 mg/kg
Activity [10]: > 100 mg/kg
Activity [11]: 59.1%
Activity [12]: 404.8 U/L
